# Source: ChEMBL document CHEMBL1121804, “Cognition-activating properties of 3-(Aryloxy)pyridines” (J Med Chem, 1981)
# Experiments:
# Format in all cases: functional, organism-based
# Mus musculus [1] = assay: Retention for passive avoidance learning in mice at dose 5.0 mg/kg; design: dose 5 mg/kg
# Procedure, shortened: (§1)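 Naive male CF-1 mice (19–21 g at shipment), 20 per dose, each used once. Dosed i.p. as an aqueous solution or methocel suspension 1 h before footshock training, with a saline group run in parallel. At the test, mice were placed on an outside shelf; entering the box within 60 s counted as no retention. Values are percent retention. A day was discarded unless controls scored 65–75%.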
# Mus musculus [2] = assay: Retention for passive avoidance learning in mice at dose 20 mg/kg; design: dose 20 mg/kg; procedure, shortened: as §1
# Mus musculus [3] = assay: Retention for passive avoidance learning in mice at dose 80 mg/kg; design: dose 80 mg/kg; procedure, shortened: as §1
# Mus musculus [4] = assay: Retention for passive avoidance learning in mice at dose 1.25 mg/kg; design: dose 1.25 mg/kg; procedure, shortened: as §1
# Mus musculus [5] = assay: Retention for passive avoidance learning in mice at dose 2.5 mg/kg; design: dose 2.5 mg/kg; procedure, shortened: as §1
# Mus musculus [6] = assay: Retention for passive avoidance learning in mice at dose 5 mg/kg; design: dose 5 mg/kg; procedure, shortened: as §1
# Mus musculus [7] = assay: Compound was tested for cognitive activity by measuring retention for passive avoidance learning in mice at dose 20 mg/kg; design: dose 20 mg/kg; procedure, shortened: as §1
# Mus musculus [8] = assay: (§2) Compound was tested for cognitive activity by measuring retention for passive avoidance learning in mice at dose 0.63 mg/kg; design: dose 0.63 mg/kg; procedure, shortened: as §1
# Mus musculus [9] = assay: Compound was tested for cognitive activity by measuring retention for passive avoidance learning in mice at dose 10 mg/kg; design: dose 10 mg/kg
# Procedure, shortened: (§3)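 Male CF-1 mice (19–21 g at shipment), 20 per dose group, each used once. Given ip an aqueous solution or methocel suspension 1 h before footshock training, with a saline group run alongside. Retention test: mouse placed on an outer shelf of the box; entering within 60 s scored as not retained. Value is percent retention. Days with control retention outside 65–75% were discarded.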
# Mus musculus [10] = assay: Compound was tested for cognitive activity by measuring retention for passive avoidance learning in mice at dose 40 mg/kg; design: dose 40 mg/kg; procedure, shortened: as §1
# Mus musculus [11] = assay: Compound was tested for cognitive activity by measuring retention for passive avoidance learning in mice at dose 0.32 mg/kg; design: dose 0.32 mg/kg; procedure, shortened: as §3
# Mus musculus [12] = assay: as §2; design: dose 0.63 mg/kg; procedure, shortened: as §3; remark: listed apart in the source
# Mus musculus [13] = assay: Compound was tested for cognitive activity by measuring retention for passive avoidance learning in mice at dose 0.15 mg/kg; design: dose 0.15 mg/kg; procedure, shortened: as §3
# Mus musculus [14] = assay: Compound was tested for cognitive activity by measuring retention for passive avoidance learning in mice at dose 20 mg/kg i; design: dose 20 mg/kg; procedure, shortened: as §3
# Mus musculus [15] = assay: Compound was tested for cognitive activity by measuring retention for passive avoidance learning in mice at dose 1.25 mg/kg; design: dose 1.25 mg/kg; procedure, shortened: as §3
Structure (SMILES),Retention (Mus musculus [1]),Retention (Mus musculus [2]),Retention (Mus musculus [3]),Retention (Mus musculus [4]),Retention (Mus musculus [5]),also measured
Cc1ncccc1Oc1ccccc1N,65%,45%,40%,–,–,–
FC(F)(F)c1cccc(Oc2cccnc2)c1,30%,55%,–,–,–,–
CCOc1ccccc1Oc1cccnc1,70%,70%,65%,–,–,–
COc1cc2c(cc1OC)C1CC(=O)C(CC(C)C)CN1CC2 (stereo unspecified),–,–,–,59%,63%,Retention (Mus musculus [6]): 33%
Brc1ccccc1Oc1cccnc1,65%,–,–,–,–,Retention (Mus musculus [7]): 50%
c1ccc(Oc2cccnc2)cc1,100%,70%,35%,90%,90%,Retention (Mus musculus [8]): 65%
CC(N)Cc1ccccc1 (stereo unspecified),–,–,–,70%,75%,–
COC(=O)C(c1ccccc1)C1CCCCN1 (stereo unspecified),–,87%,–,50%,50%,Retention (Mus musculus [6]): 90%; Retention (Mus musculus [9]): 65%
COC(=O)c1cccc(Oc2cccnc2)c1,70%,60%,55%,–,–,–
O=[N+]([O-])c1ccccc1Oc1cccnc1,60%,90%,50%,–,–,–
[O-][n+]1cccc(Oc2ccc[n+]([O-])c2)c1,90%,90%,60%,75%,60%,Retention (Mus musculus [8]): 65%
Nc1ccccc1Oc1cccnc1,80%,65%,55%,–,70%,–
COc1cccc(Oc2cccnc2)c1,55%,55%,20%,–,–,–
NC1=NC(=O)C(c2ccccc2)O1 (stereo unspecified),–,83%,77%,–,–,Retention (Mus musculus [10]): 83%; Retention (Mus musculus [6]): 30%; Retention (Mus musculus [9]): 70%
Cc1ncccc1Oc1ccccc1[N+](=O)[O-],85%,70%,35%,70%,70%,–
COc1ccc(Oc2cccnc2)cc1,78%,75%,35%,–,–,–
c1ccc(Oc2ccncc2)cc1,70%,65%,0%,–,–,–
O=C1C[C@@H]2OCC=C3CN4CC[C@]56c7ccccc7N1[C@H]5[C@H]2[C@H]3C[C@H]46,–,–,–,–,–,Retention (Mus musculus [11]): 70%; Retention (Mus musculus [12]): 75%
Fc1ccccc1Oc1cccnc1,90%,85%,50%,65%,80%,Retention (Mus musculus [8]): 60%
Clc1cccc(Oc2cccnc2)c1,60%,60%,0%,–,–,–
c1ccc(Sc2cccnc2)cc1,80%,85%,85%,–,–,–
O=c1[nH]c2ccccc2n1C1CCN(CCCC(c2ccc(F)cc2)c2ccc(F)cc2)CC1,–,–,–,–,–,Retention (Mus musculus [13]): 43%; Retention (Mus musculus [11]): 40%; Retention (Mus musculus [12]): 27%

Structure (SMILES),Retention (Mus musculus [1]),Retention (Mus musculus [2]),Retention (Mus musculus [3]),Retention (Mus musculus [4]),Retention (Mus musculus [5]),also measured
Fc1ccc(Oc2cccnc2)cc1,95%,80%,50%,60%,85%,Retention (Mus musculus [8]): 35%
Brc1ccc(Oc2cccnc2)cc1,90%,70%,85%,75%,70%,Retention (Mus musculus [8]): 75%
CN(C)CCCN1c2ccccc2Sc2ccc(Cl)cc21,–,–,–,70%,70%,Retention (Mus musculus [6]): 20%
Cc1cncc(Oc2ccccc2)c1,70%,80%,45%,–,–,–
Clc1ccccc1Oc1cccnc1,95%,80%,40%,45%,40%,Retention (Mus musculus [8]): 60%
CCC1(C)CC(=O)NC1=O (stereo unspecified),–,–,95%,–,–,Retention (Mus musculus [10]): 70%; Retention (Mus musculus [14]): 90%; Retention (Mus musculus [9]): 63%
CN(C)CCCN1c2ccccc2CCc2ccccc21,–,77%,–,–,–,Retention (Mus musculus [10]): 72%; Retention (Mus musculus [6]): 65%; Retention (Mus musculus [9]): 80%
O=C1NC(=O)C(c2ccccc2)(c2ccccc2)N1,–,–,15%,85%,75%,Retention (Mus musculus [10]): 50%; Retention (Mus musculus [14]): 55%; Retention (Mus musculus [6]): 90%; Retention (Mus musculus [9]): 43%
[O-][n+]1cccc(Oc2ccccc2)c1,40%,20%,0%,–,–,–
Cn1c(=O)c2c(ncn2C)n(C)c1=O,–,–,0%,87%,37%,Retention (Mus musculus [10]): 3%; Retention (Mus musculus [6]): 37%; Retention (Mus musculus [12]): 70%; Retention (Mus musculus [9]): 3%
CCCC(C)C1(CC)C(=O)NC(=O)NC1=O (stereo unspecified),–,–,–,40%,7%,Retention (Mus musculus [12]): 23%
[O-][n+]1cccc(Oc2cccnc2)c1,85%,85%,85%,45%,65%,Retention (Mus musculus [8]): 60%
c1cncc(Oc2cccnc2)c1,85%,100%,55%,–,–,–
c1ccc(Oc2ccccn2)cc1,65%,50%,30%,–,–,–
Clc1ccc(Oc2cccnc2)cc1,80%,30%,65%,65%,70%,Retention (Mus musculus [8]): 55%
[Cl-].[Li+],–,–,38%,84%,70%,Retention (Mus musculus [10]): 23%; Retention (Mus musculus [6]): 0%; Retention (Mus musculus [12]): 60%; Retention (Mus musculus [9]): 31%
Cc1ccncc1Oc1ccccc1,75%,85%,15%,–,–,–
Fc1cccc(Oc2cccnc2)c1,90%,55%,55%,75%,75%,Retention (Mus musculus [8]): 65%
C=C(C)[C@@H]1[C@H]2OC(=O)[C@@H]1[C@]1(O)C[C@H]3OC34C(=O)O[C@H]2[C@@]41C.CC(C)(O)[C@@H]1[C@H]2OC(=O)[C@@H]1[C@]1(O)C[C@H]3OC34C(=O)O[C@H]2[C@@]41C (stereo partly specified),–,–,–,–,80%,Retention (Mus musculus [11]): 65%; Retention (Mus musculus [15]): 90%; Retention (Mus musculus [6]): 70%; Retention (Mus musculus [12]): 80%
CN1[C@@H]2C[C@@H](OC(=O)[C@H](CO)c3ccccc3)C[C@H]1[C@@H]1O[C@@H]12,–,–,–,–,–,Retention (Mus musculus [13]): 65%; Retention (Mus musculus [11]): 65%; Retention (Mus musculus [15]): 35%; Retention (Mus musculus [12]): 30%
CN1C(=O)CN=C(c2ccccc2)c2cc(Cl)ccc21,–,–,–,53%,40%,Retention (Mus musculus [6]): 41%
